Here are results for 22 molecules from ChEMBL document CHEMBL1153242, “Novel spiropiperidine-based stearoyl-CoA desaturase-1 inhibitors: Identification of 1'-{6-[5-(pyridin-3-ylmethyl)-1,3,4-oxadiazol-2-yl]pyridazin-3-yl}-5-(trifluoromethyl)-3,4-dihydrospiro[chromene-2,4'-piperidine]” (Bioorg Med Chem Lett, 2010).

Structures are written as SMILES. Where only a bound is given, the exact number is not on record here.

Series [1] deals with T1, Stearoyl-CoA desaturase (Homo sapiens, UniProt O00767).
T1 sequence (O00767 whole entry): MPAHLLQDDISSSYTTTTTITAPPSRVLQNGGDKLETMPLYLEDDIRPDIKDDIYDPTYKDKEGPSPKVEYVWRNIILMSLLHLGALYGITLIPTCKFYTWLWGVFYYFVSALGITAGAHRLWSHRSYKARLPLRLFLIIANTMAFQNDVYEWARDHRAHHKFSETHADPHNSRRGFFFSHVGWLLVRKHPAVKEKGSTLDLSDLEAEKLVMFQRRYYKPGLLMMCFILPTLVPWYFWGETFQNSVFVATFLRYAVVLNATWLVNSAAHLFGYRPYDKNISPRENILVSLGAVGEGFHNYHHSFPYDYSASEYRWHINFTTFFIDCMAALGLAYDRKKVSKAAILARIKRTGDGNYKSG
The series is described as follows: Inhibition of human SCD1 expressed in human 293A cells assessed as conversion of [14C]stearate to [14C]oleate. The class given is cell-based.

A short description of series [2]: Cmax in C57BL/6J mouse at 20 mg/kg, po. Further details: dose 20 mg/kg, route oral; call rule not given here. The settings on record: in vivo. In kind it is ADME, organism-based. Summed up: (§1)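 Oral dose of 20 mg/kg in PG/Tween (4/1), given by intubation tube to C57BL/6J mice (n = 3). Plasma sampled up to 8 h after dosing and compound levels measured by LC/MS. Values are arithmetic means of at least two experiments.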

The nature of series [3]: Half life in C57BL/6J mouse at 20 mg/kg, po. The settings on record: in vivo. In kind it is ADME, organism-based. The arrangement: dose 20 mg/kg, route oral. Summed up:
as §1

Series [4] can be described thus: Tmax in C57BL/6J mouse at 20 mg/kg, po. In kind it is ADME, organism-based. The arrangement: dose 20 mg/kg, route oral. The settings on record: in vivo. In a few lines:
as §1

The nature of series [5]: AUC (0 to8 hrs) in C57BL/6J mouse at 20 mg/kg, po. The class given is ADME, organism-based. The arrangement: time < 8 hr, dose 20 mg/kg, route oral. The settings on record: plasma. Summed up: as §1
The subject of series [6] is Mus musculus. Nature of the series: (§2) Oral bioavailability in C57BL/6J mouse at 20 mg/kg. In kind it is ADME, organism-based. The settings on record: in vivo.
Series [7] concerns Mus musculus. Nature of the series: In vivo inhibition of SCD1 in non-fat diet-induced oral dosed C57BL/6J mouse liver assessed as conversion of ratio of [14C]oleate to [14C]stearate after 2 to 3 hrs. The class given is functional. The settings on record: read-out: ID50 (the source's name). In a few lines: (§3)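 C57BL/6J mice on a non-fat diet (n = 2) dosed with inhibitor 2 h or 6 h before [14C]stearate. Mice killed 1 h after the [14C]stearate injection and livers removed. ID50 in mg/kg is the arithmetic mean of at least two experiments.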

The test system of series [8] is Mus musculus. Nature of the series: In vivo inhibition of SCD1 in non-fat diet-induced oral dosed C57BL/6J mouse liver assessed as conversion of ratio of [14C]oleate to [14C]stearate after 6 to 7 hrs. The class given is functional. The settings on record: read-out: ID50 (the source's name). In a few lines:
as §3

The species entered for series [9] is Mus musculus. The series is described as follows: Toxicity in C57BL/6J mouse assessed as occurance of abnormilities in eyes. The class given is organism-based. The settings on record: in vivo. Summed up:
(§4)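 C57BL/6J mice (n = 4) on a non-fat diet received oral doses once daily for 7 days, up to 3 mg/kg. The plasma desaturation index (C18:1/C18:0 ratio) served as the biomarker. Skin and eyes were inspected for abnormalities.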

The species entered for series [10] is Mus musculus. The series is described as follows: Toxicity in C57BL/6J mouse assessed as occurance of abnormilities in skin. In kind it is organism-based. The settings on record: in vivo. Summed up:
as §4

For series [11], the system named is Mus musculus. Nature of the series: Reduction of desaturation index, ratio of C18:1 N9(cis)oleate to C18:0 streate in serum of low fat diet fed po dosed C57BL/6J mouse administered as single dose for 7 days measured after seventh dose. The class given is functional. Further details: scale not given: the % may be the effect or the level left. The settings on record: in the assay text read “non-fat diet” for “low fat diet”. Summed up:
as §4

Series [12] deals with Stearoyl-CoA desaturase 1 (Mus musculus) (UniProt P13516). Nature of the series: Inhibition of SCD1 in mouse liver assessed as conversion of [14C]stearate to [14C]oleate after 60 mins in S9 microsomal fraction.
In series [13] the target is Stearoyl-CoA desaturase (Homo sapiens) (UniProt O00767). The series is described as follows: Inhibition of SCD1 in human 293A cells S9 microsomal fraction assessed as conversion of [14C]stearate to [14C]oleate after 60 mins.
Series [14] addresses T1, Stearoyl-CoA desaturase. Nature of the series: Inhibition of SCD1 in human 293A cell microsomal fraction assessed as conversion of [14C]stearate to [14C]oleate after 60 mins at 0.4 uM.
Series [15] relates to Mus musculus. Nature of the series: In vivo inhibition of SCD1 in db/db mouse liver assessed as conversion of [14C]stearate to [14C]oleate administered through oral gavage. In kind it is functional. The settings on record: read-out: ID50 (the source's name).
Series [16] is described as follows: Clearance in C57BL/6J mouse at 5 mg/kg, iv. In kind it is ADME, organism-based. Further details: dose 5 mg/kg, route intravenous. The settings on record: in vivo. Summed up: (§5)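 Single iv dose of 5 mg/kg in DMA/Tween80/saline (10/10/80), injected into the tail vein of C57BL/6J mice (n = 2). Plasma collected up to 8 h after dosing and compound measured by LC/MS. Values are arithmetic means of at least two experiments.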

Series [17] in a line: Volume of distribution in C57BL/6J mouse at 5 mg/kg, iv. The class given is ADME, organism-based. Further details: dose 5 mg/kg, route intravenous. The settings on record: in vivo. Summed up: as §5
Series [18] can be described thus: as §2. The settings on record: C57BL/6J, in vivo. The class given is ADME, organism-based.

What is called IC50 is the point on the concentration scale where inhibition reaches its midpoint. In general, Cmax refers to the maximum level reached in the sampled fluid or tissue. The half-life is the time in which the quantity being followed falls by half. One may read the Tmax as the time at which the peak concentration occurs. As usually defined, the AUC(0-t) is the area under the concentration-time curve up to a stated or last time point. Consider `FC(F)(F)c1cccc2c1CCC1(CCN(c3ccc(-c4nnc(Cc5cccnc5)o4)nn3)CC1)O2`, for which the IC50 at Stearoyl-CoA desaturase [1] amounted to 0.8 nM; in series [12] it was 0.06 nM; in [13], 0.03 nM. In addition, the Cmax in [2] stood at 2.6 µg/mL. In series [3], this molecule had a half-life of 1.4 h. Moreover, the Tmax in [4] was found to be 1 h. Moreover, in series [5], the AUC(0-t) at 8 h amounted to 7.8 µg·h/mL. Moreover, the F result with Mus musculus [6] was “Not Active”. In addition, the ED50 worked out at 0.5 mg/kg in the series with Mus musculus [7] and 0.8 mg/kg with Mus musculus [8]. The results for the Activity result in the series listed under Mus musculus [9], in the series listed under Mus musculus [10] and with Mus musculus [11] were “Non-toxic”, “Non-toxic” and 75%, respectively.
For the molecule `FC(F)(F)c1cccc2c1CCC1(CCN(c3ccc(-c4nnc(CCc5cccnc5)o4)nn3)CC1)O2`, the values for the IC50 (on Stearoyl-CoA desaturase [1]; in series [12]; in series [13]) were 35 nM, 16 nM and 2 nM, respectively.
Consider `O=C(NCC(O)c1ccccc1)c1ccc(N2CCC3(CC2)Cc2ccccc2CO3)nn1` (stereo not drawn), for which the values for the IC50 (in [12]; on Stearoyl-CoA desaturase [14]) were 76 nM and greater than 400 nM, respectively.
Consider `O=C(NCC(O)c1ccccc1)c1ccc(N2CCC3(CC2)CC(O)c2c(F)cccc2O3)nn1` (stereo not drawn), for which the ED50 with Mus musculus [15] was found to be 7 mg/kg.
Turning to `Cn1nc(Cc2cccnc2)nc1-c1ccc(N2CCC3(CCc4c(cccc4C(F)(F)F)O3)CC2)nn1`, the IC50 was determined as 38 nM at Stearoyl-CoA desaturase [1], 65 nM in series [12] and 4 nM in series [13].
On to `O=C(NCC(O)c1ccccc1)c1ccc(N2CCC3(CC2)Oc2ccccc2CC3=O)nn1` (stereo not drawn), for which the IC50 in series [13] was greater than 10000 nM.
For the molecule `FC(F)(F)c1cccc2c1CCC1(CCN(c3ccc(-c4nnc(Cc5cccnc5)[nH]4)nn3)CC1)O2`, the IC50 at Stearoyl-CoA desaturase [1] is 4 nM; in series [12], 1 nM; in [13] it was 0.13 nM.
Take `O=C(NCC(O)c1ccccc1)c1ccc(N2CCC3(CC2)Oc2ccccc2CC3O)nn1` (stereo not drawn): the results for the half-maximal inhibitory concentration (IC50) (on Stearoyl-CoA desaturase [1]; in series [12]; in series [13]) were 560 nM, 49 nM and 300 nM, respectively.
For `O=C(NCC(O)c1cccnc1)c1ccc(N2CCC3(CCc4c(F)ccc(F)c4O3)CC2)nn1` (stereo not drawn), in the series with Mus musculus [15], the ED50 stood at 5 mg/kg.
As to `O=C(NCC(O)c1ccccc1)c1ccc(N2CCC3(CC2)CC(O)c2ccccc2O3)nn1` (stereo not drawn), the ED50 in the series with Mus musculus [15] was found to be 15 mg/kg.
As for `O=C(NCC(O)c1cccnc1)c1ccc(N2CCC3(CCc4c(F)cccc4O3)CC2)nn1` (stereo not drawn), the IC50 is 7 nM on Stearoyl-CoA desaturase [1], 6 nM in series [12] and 12 nM in series [13]. For the same molecule, the ED50 in the series with Mus musculus [15] turned out to be 2 mg/kg.
With `O=C(NCC(O)c1cccnc1)c1ccc(N2CCC3(CCc4c(Cl)cccc4O3)CC2)nn1` (stereo not drawn), the ED50 in the series on Mus musculus [15] came out at 3 mg/kg.
`Cc1cccc2c1CCC1(CCN(c3ccc(C(=O)NCC(O)c4cccnc4)nn3)CC1)O2` (stereo not drawn): the ED50 with Mus musculus [15] was 4 mg/kg.
For the molecule `O=C(NCC(O)c1ccccc1)c1ccc(N2CCC3(CC2)Cc2ccccc2C3=O)nn1` (stereo not drawn), in series [13], the IC50 came to 2000 nM.
In the case of `O=C(NCC(O)c1ccccc1)c1ccc(N2CCC3(CC2)CC(O)c2cc(F)ccc2O3)nn1` (stereo not drawn), the IC50 in series [13] is greater than 1000 nM.
Regarding `COc1cccc2c1C(O)CC1(CCN(c3ccc(C(=O)NCC(O)c4ccccc4)nn3)CC1)O2` (stereo not drawn), in series [13], the IC50 was greater than 1000 nM.
Take `O=C(NCC(O)c1ccccc1)c1ccc(N2CCC3(CC2)CC(O)c2ccc(F)cc2O3)nn1` (stereo not drawn): in the series on Mus musculus [15], the ED50 is 20 mg/kg.
As for `O=C(NCC(O)c1ccccc1)c1ccc(N2CCC3(C=Cc4ccccc4O3)CC2)nn1` (stereo not drawn), the IC50 in series [12] came to 61 nM; in [13] it was 790 nM.
Regarding `O=C(NCC(O)c1ccccc1)c1ccc(N2CCC3(CC2)Oc2ccccc2C3=O)nn1` (stereo not drawn), the IC50 in series [12] was greater than 10000 nM.
Broadly, the clearance is the volume of plasma or blood freed of the substance per unit of time. Usually Vd stands for a proportionality between amount in the body and measured concentration, not a real space. For orientation: bioavailability means dose-corrected exposure relative to a reference, in per cent. Take `O=C(NCC(O)c1cccnc1)c1ccc(N2CCC3(CCc4c(cccc4C(F)(F)F)O3)CC2)nn1` (stereo not drawn): the ED50 in the series with Mus musculus [15] came to 0.8 mg/kg; in the series on Mus musculus [7], 0.9 mg/kg; in the series with Mus musculus [8], 2.5 mg/kg. Further, the clearance in [16] stood at 1.02 L/h/kg. Further, the Vd in [17] amounted to 1 L/kg. The molecule further had a Cmax in [2] of 3.5 µg/mL. This molecule showed a half-life in series [3] of 2 h. Further, the Tmax in series [4] was 1 h. This molecule showed an AUC(0-t) at 8 h in [5] of 13 µg·h/mL. The bioavailability in series [18] came to 67%.
Turning to `FC(F)(F)c1cccc2c1CCC1(CCN(c3ccc(-c4nnc(-c5cccnc5)o4)nn3)CC1)O2`, the IC50 in series [12] is greater than 10000 nM.
For `O=C(NCC(O)c1ccccc1)c1ccc(N2CCC3(CC2)CC(=O)c2ccccc2O3)nn1` (stereo not drawn), the concentration for half-maximal inhibition (IC50) on Stearoyl-CoA desaturase [1] was 690 nM; in series [12], 50 nM; in series [13] it was 250 nM.
